Test results: paper PMC4404408 (Journal of acquired immune deficiency syndromes (1999), 2014)
“And” between values parts separate entries of the source, which are not always exact repeats. Equal entries are not always repeated. Where two headings read alike, the source gives them in different places.

How the values were obtained:
[1] = Phase I open-label drug interaction PK study, arm B
[2] = Phase I open-label drug interaction PK study, arm A; conditions: for Cmax: in vivo
[3] = human, in vivo
[4] = Fasting lipid profile, calculated LDL-C; assay type: in vivo, healthy adult HIV-1 seronegative volunteers
How it was run: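 Healthy HIV-seronegative volunteers aged 18–60 (BMI 18–25, ≥50 kg) took pitavastatin with observed dosing on day 4. They then took EFV 600 mg (arm A, night) or DRV/ritonavir 800/100 mg (arm B, morning) on days 5–14, plus pitavastatin 2 mg on days 15–18. Fasting serum total cholesterol, triglycerides and HDL were measured enzymatically on days 0, 4, 14 and 18, and LDL-C was calculated by the Friedewald equation.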

[5] = cited from earlier work
[6] = human, in vivo; remark: listed apart in the source
[7] = coadministered with pitavastatin vs DRV/r alone, nonsignificant
[8] = pitavastatin 4 mg daily with DRV/r 800/100 mg, healthy volunteers
[9] = pitavastatin 4 mg once daily and lopinavir/r 400/100 mg twice a day, healthy volunteers

## CC(C)CN(C[C@@H](O)[C@H](Cc1ccccc1)NC(=O)O[C@H]1CO[C@H]2OCC[C@H]21)S(=O)(=O)c1ccc(N)cc1 [DRV, darunavir]
[1]; [7]
  Increase in DRV mean AUC0-τ: 8% and < 10%
  Increase in DRV mean Cmax: 3% and < 10%
[1]; with pitavastatin, Fig. 3B
  DRV mean plasma concentrations, alone vs coadministered: remained similar

## O=C1Nc2ccc(Cl)cc2[C@@](C#CC2CC2)(C(F)(F)F)O1 [EFV, efavirenz]
[2]; EFV 600 mg with pitavastatin 2 mg, day 18, N=14
  EFV AUC0-τ, geometric mean: 44400 ng·h/mL
[2]; EFV only, day 14, N=14
  EFV Tmax, median (IQR): 2.0 (0.9 to 3.0) h
[2]; human
  Cmax: 3720 ng/mL
[2]; human, 600 mg
  Cmax: 4150 ng/mL
[2]; human, plasma, oral, 600 mg
  AUC: 49500 ng·h/mL
[2]; human, plasma, oral, EFV Tmax, median (IQR), EFV with pitavastatin, day 18, N=14
  Tmax: 1.5 h
[3]
  EFV AUC0-τ geometric mean ratio (90% CI): 0.90 (0.75 to 1.06)
  EFV mean plasma concentrations, alone vs coadministered: remained similar throughout the entire 24-hour PK period

## O=C(O)C[C@H](O)C[C@H](O)/C=C/c1c(C2CC2)nc2ccccc2c1-c1ccc(F)cc1 [Pitavastatin, pitavastatin]
[4]; day 0-4, pitavastatin only, arms A and B
  Change in mean LDL: decreased
[4]; day 14 to day 18, pitavastatin and either EFV or DRV/r
  Change in mean LDL: decreased
[3]
  Pitavastatin Tmax, median (IQR): 2.0 (0.9 to 3.0) h
[1]; with DRV/r, 24-hour PK period, Fig. 3A
  Pitavastatin mean plasma concentrations, alone vs coadministered: similar
[5]; combined with ritonavir-boosted atazanavir
  Increase in pitavastatin AUC: 31%
[5]; lopinavir/ritonavir in combination with pitavastatin
  Safety of concomitant administration: safe and well tolerated
[5]; [8]
  Change in pitavastatin Cmax: minimal or no change
  Reduction in pitavastatin AUC0-τ: 26%
[5]; [9]
  Change of pitavastatin Cmax: unaffected
  Reduction of pitavastatin AUC: ~ 20%

## O=C1C[C@H](O)C[C@@H](/C=C/c2c(C3CC3)nc3ccccc3c2-c2ccc(F)cc2)O1 [pitavastatin lactone]
[6]
  Pitavastatin lactone median Tmax: 2.0 h

## CC[C@H](C)C(=O)O[C@H]1C[C@H](O)C=C2C=C[C@H](C)[C@H](CC[C@@H](O)C[C@@H](O)CC(=O)O)[C@H]21 [pravastatin]
[5]; coadministered with EFV
  Decrease of statin AUC by EFV: 40%
[5]; coadministration with lopinavir/ritonavir
  Increase of pravastatin AUC: 33%
[5]; combined with nelfinavir or saquinavir
  Reduction of pravastatin exposure: about 50%
[5]; in the presence of DRV/r
  Increase of pravastatin AUC: 81%
